pEC50, pKi: −log10 of the molar value. Values belong to the compound of their own block, whether it stands above or below them.
Columns and labels:
[1] = tested on: Human immunodeficiency virus 1; assay: Antiviral activity against HIV1 mutant strain 5; type: functional, organism-based
[2] = tested on: Human immunodeficiency virus 1; assay: Ratio of EC50 for HIV1 mutant strain 2 to EC50 for wild type HIV1; type: functional
How it was run: (§1)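 PhenoSense phenotypic assay. Strain 2 protease carries L10I, G16A, K45V, F53L, I54V, K55N, D60E, L63P, A71V, I72K, V77I, V82F, I84V, L90M, I93L. EC50 in µM. Fold change is versus the wild-type EC50.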

[3] = Tmax in Beagle dog at 15 mg/kg, po; type: ADME, organism-based, Canis lupus familiaris; parameters: dose 15 mg/kg, route oral; conditions: in vivo
[4] = tested on: Human immunodeficiency virus 1; assay: Antiviral activity against HIV1 3B; type: functional, organism-based; conditions: Human immunodeficiency virus 1, 3B
[5] = Metabolic stability in human liver microsomes assessed as compound remaining at 5 uM in presence of NADPH by RP-HPLC; type: ADME, Microsome; conditions: read-out: Stability
How it was run: (§2)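 Test drug at 5 µM incubated with liver microsomes (0.5 mg/ml) plus cofactor (1 mM NADPH or 5 mM UDPGA) at 37 °C for 30 min. Residual drug measured by RP-HPLC. Values are the mean percent remaining of duplicates.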

[6] = tested on: Human immunodeficiency virus 1; assay: Antiviral activity against HIV1 mutant strain 3; type: functional, organism-based
[7] = Cmax in Beagle dog at 15 mg/kg, po; type: ADME, organism-based, Canis lupus familiaris; parameters: dose 15 mg/kg, route oral; conditions: in vivo
[8] = Plasma concentration in Beagle dog at 15 mg/kg, po after 12 hrs; type: ADME, organism-based, Canis lupus familiaris; parameters: dose 15 mg/kg, route oral
[9] = tested on: Human immunodeficiency virus 1; assay: Antiviral activity against HIV1 mutant strain 1; type: functional, organism-based
How it was run: (§3)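 PhenoSense phenotypic susceptibility assay on multi-drug-resistant clinical HIV-1 protease variant strains, run in parallel with a wild-type reference. EC50 read in µM. Fold change is mutant EC50 divided by wild-type EC50.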

[10] = tested on: Human immunodeficiency virus 1; assay: Antiviral activity against wild type HIV1; type: functional, organism-based
[11] = AUC in Beagle dog at 15 mg/kg, po; type: ADME, organism-based, Canis lupus familiaris; parameters: dose 15 mg/kg, route oral; conditions: plasma
[12] = tested on: Human immunodeficiency virus 1; assay: Ratio of EC50 for HIV1 mutant strain 3 to EC50 for wild type HIV1; type: functional
[13] = tested on: Human immunodeficiency virus 1; assay: Ratio of EC50 for HIV1 mutant strain 6 to EC50 for wild type HIV1; type: functional
Liver [14] = assay: Metabolic stability in dog liver microsomes assessed as compound remaining in presence of NADPH by RP-HPLC; type: ADME, Canis lupus familiaris, Microsome; how it was run: as §2
[15] = Plasma clearance in Beagle dog at 15 mg/kg, iv; type: ADME, organism-based, Canis lupus familiaris; parameters: dose 15 mg/kg, route intravenous
[16] = tested on: Human immunodeficiency virus 1; assay: Antiviral activity against HIV1 3B in presence of 50% human serum; type: functional, organism-based; conditions: Human immunodeficiency virus 1, 3B
[17] = Oral bioavailability in Beagle dog at 15 mg/kg; type: ADME, organism-based, Canis lupus familiaris; conditions: in vivo
[18] = tested on: Human immunodeficiency virus 1; assay: Ratio of EC50 for HIV1 mutant strain 5 to EC50 for wild type HIV1; type: functional
[19] = tested on: Human immunodeficiency virus 1; assay: Ratio of EC50 for HIV1 mutant strain 1 to EC50 for wild type HIV1; type: functional; how it was run: as §3
[20] = Volume of distribution at steady state in Beagle dog at 15 mg/kg, iv; type: ADME, organism-based, Canis lupus familiaris; parameters: dose 15 mg/kg, route intravenous; conditions: in vivo, read-out: Vdss
Liver [21] = assay: Metabolic stability in dog liver microsomes assessed as compound remaining in presence of UDPGA by RP-HPLC; type: ADME, Canis lupus familiaris, Microsome; how it was run: as §2
[22] = tested on: Human immunodeficiency virus 1; assay: Antiviral activity against HIV1 mutant strain 4; type: functional, organism-based
[23] = tested on: Human immunodeficiency virus 1; assay: Antiviral activity against HIV1 mutant strain 7; type: functional, organism-based
How it was run: (§4)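 PhenoSense phenotypic assay. Strain 7 protease mutations include T4A, L10I, K20R, L23I, L33F, E35D, M36I, K43T, M46L. EC50 in µM. Fold change is versus the wild-type EC50.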

Protease = Protease (Human immunodeficiency virus 1, UniProt Q9YQ12); assay: Inhibition of HIV1 protease
Sequence of Protease (Q9YQ12 whole entry): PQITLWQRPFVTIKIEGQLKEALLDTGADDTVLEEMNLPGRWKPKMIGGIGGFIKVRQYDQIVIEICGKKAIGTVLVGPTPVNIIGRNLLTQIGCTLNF

[24] = tested on: Human immunodeficiency virus 1; assay: Ratio of EC50 for HIV1 mutant strain 4 to EC50 for wild type HIV1; type: functional
[25] = tested on: Human immunodeficiency virus 1; assay: Ratio of EC50 for HIV1 mutant strain 7 to EC50 for wild type HIV1; type: functional; how it was run: as §4
[26] = tested on: Human immunodeficiency virus 1; assay: Antiviral activity against HIV1 mutant strain 2; type: functional, organism-based; how it was run: as §1
[27] = Metabolic stability in human liver microsomes assessed as compound remaining at 5 uM in presence of UDPGA by RP-HPLC; type: ADME, Microsome; conditions: read-out: Stability; how it was run: as §2
[28] = tested on: Human immunodeficiency virus 1; assay: Antiviral activity against HIV1 mutant strain 6; type: functional, organism-based
[29] = Metabolic stability in human liver microsomes assessed as compound remaining at 5 uM by RP-HPLC; type: ADME, Microsome; conditions: read-out: Stability; how it was run: as §2
[30] = Metabolic stability in dog liver microsomes assessed as compound remaining at 5 uM in presence of 0.5 uM ritonavir by RP-HPLC; type: ADME, Canis lupus familiaris, Microsome; conditions: with ritonavir 0.5 uM, read-out: Stability
[31] = Metabolic stability in rat liver microsomes assessed as compound remaining at 5 uM in presence of 0.5 uM ritonavir by RP-HPLC; type: ADME, Microsome; conditions: with ritonavir 0.5 uM, read-out: Stability
[32] = Metabolic stability in dog liver microsomes assessed as compound remaining at 5 uM by RP-HPLC; type: ADME, Canis lupus familiaris, Microsome; conditions: read-out: Stability; how it was run: as §2
[33] = Metabolic stability in human liver microsomes assessed as compound remaining at 5 uM in presence of 0.5 uM ritonavir by RP-HPLC; type: ADME, Microsome; conditions: with ritonavir 0.5 uM, read-out: Stability
[34] = Metabolic stability in dog liver microsomes assessed as compound remaining at 5 uM in presence of 2.5 uM ritonavir by RP-HPLC; type: ADME, Canis lupus familiaris, Microsome; conditions: with ritonavir 2.5 uM, read-out: Stability
[35] = Metabolic stability in human liver microsomes assessed as compound remaining at 5 uM in presence of 2.5 uM ritonavir by RP-HPLC; type: ADME, Microsome; conditions: with ritonavir 2.5 uM, read-out: Stability
[36] = Metabolic stability in rat liver microsomes assessed as compound remaining at 5 uM in presence of 2.5 uM ritonavir by RP-HPLC; type: ADME, Microsome; conditions: with ritonavir 2.5 uM, read-out: Stability
[37] = Metabolic stability in rat liver microsomes assessed as compound remaining at 5 uM by RP-HPLC; type: ADME, Microsome; conditions: read-out: Stability; how it was run: as §2

SMILES: COC(=O)N[C@H](C(=O)N[C@@H](Cc1ccccc1)[C@@H](O)CN(Cc1ccc(-c2ccccn2)cc1)NC(=O)[C@@H](NC(=O)OC)C(C)(C)C)C(C)(C)C [ATAZANAVIR]
pEC50 [1]: 6.58 | Ratio EC50 [2]: 32 | Tmax [3]: 30 min | pEC50 [4]: > 8.40 | remaining at 5 µM [5]: 83% | pEC50 [6]: 7.64 | Cmax [7]: 4200 nM | concentration at 12 h [8]: 50 nM | pEC50 [9]: 7.04 | pEC50 [10]: 8.82 | AUC [11]: 15 µM·h | Ratio EC50 [12]: 16 | Ratio EC50 [13]: 90 | Stability (Liver [14]): 83% | clearance [15]: 26.7 mL/min/kg | pEC50 [16]: 8.05 | bioavailability [17]: 102% | Ratio EC50 [18]: 180 | Ratio EC50 [19]: 62 | Vd [20]: 2 L/kg | Stability (Liver [21]): > 95% | pEC50 [22]: 7.02 | pEC50 [23]: 7.13 | pKi (Protease): 10.30 | Ratio EC50 [24]: 64 | Ratio EC50 [25]: 50 | pEC50 [26]: 7.32 | remaining at 5 µM [27]: > 95% | pEC50 [28]: 6.87

SMILES: CC(C)(C)NC(=O)[C@@H]1C[C@@H]2CCCC[C@@H]2CN1C[C@@H](O)[C@H](Cc1ccccc1)NC(=O)[C@H](CC(N)=O)NC(=O)c1ccc2ccccc2n1
pEC50 [1]: < 6.30 | pEC50 [4]: 8.15 | pEC50 [6]: < 6.30 | pEC50 [9]: < 6.30 | pEC50 [10]: 8.72 | pEC50 [16]: 7.30 | pEC50 [22]: < 6.30 | pEC50 [23]: 6.85 | pEC50 [26]: 7.01 | pEC50 [28]: 6.80

SMILES: CC(C)c1nc(CN(C)C(=O)N[C@H](C(=O)N[C@@H](Cc2ccccc2)C[C@H](O)[C@H](Cc2ccccc2)NC(=O)OCc2cncs2)C(C)C)cs1 [RITONAVIR]
pEC50 [1]: < 5.52 | pEC50 [4]: 8.70 | pEC50 [6]: < 5.52 | pEC50 [9]: 5.76 | pEC50 [10]: 7.80 | pEC50 [16]: 7.39 | pEC50 [22]: 6.00 | pEC50 [23]: < 5.52 | pEC50 [26]: < 5.52 | pEC50 [28]: < 5.52

SMILES: Cc1cccc(C)c1OCC(=O)N[C@@H](Cc1ccccc1)[C@@H](O)C[C@H](Cc1ccccc1)NC(=O)[C@H](C(C)C)N1CCCNC1=O [LOPINAVIR]
pEC50 [1]: 6.09 | pEC50 [4]: 8.10 | pEC50 [6]: 6.18 | remaining at 5 µM [29]: 10% | remaining at 5 µM [30]: 83% | remaining at 5 µM [31]: 83% | pEC50 [9]: 6.67 | pEC50 [10]: 8.43 | remaining at 5 µM [32]: 16% | pEC50 [16]: 8.10 | remaining at 5 µM [33]: > 95% | pEC50 [22]: 7.18 | remaining at 5 µM [34]: > 95% | remaining at 5 µM [35]: > 95% | pEC50 [23]: 6.67 | remaining at 5 µM [36]: > 95% | remaining at 5 µM [37]: 11% | pEC50 [26]: 6.60 | pEC50 [28]: 6.39

SMILES: Cc1c(O)cccc1C(=O)N[C@@H](CSc1ccccc1)[C@H](O)CN1C[C@H]2CCCC[C@H]2C[C@H]1C(=O)NC(C)(C)C
pEC50 [1]: 6.11 | Ratio EC50 [2]: 64 | pEC50 [4]: 7.72 | pEC50 [6]: 6.38 | pEC50 [9]: 6.34 | pEC50 [10]: 8.27 | Ratio EC50 [12]: 75 | Ratio EC50 [13]: >273 | pEC50 [16]: 6.53 | Ratio EC50 [18]: 141 | Ratio EC50 [19]: 82 | pEC50 [22]: < 5.82 | pEC50 [23]: 6.29 | pKi (Protease): 9.03 | Ratio EC50 [24]: >273 | Ratio EC50 [25]: 94 | pEC50 [26]: 6.46 | pEC50 [28]: < 5.82

pEC50 [4]: 7.74 | remaining at 5 µM [5]: 60% | pEC50 [16]: 7.06 | pKi (Protease): 9.51 | remaining at 5 µM [27]: > 95%
SMILES: COc1ccc(C[C@H](NC(=O)c2cccc(N)c2Cl)[C@H](O)C(=O)N2CSC(C)(C)[C@H]2C(=O)NCc2ccccc2C)cc1

pEC50 [4]: 7.68 | remaining at 5 µM [5]: 66% | pEC50 [16]: 6.86 | pKi (Protease): 9.59 | remaining at 5 µM [27]: 93%
SMILES: COc1cccc(C[C@H](NC(=O)c2cccc(N)c2Cl)[C@H](O)C(=O)N2CSC(C)(C)[C@H]2C(=O)NCc2ccccc2C)c1

pEC50 [4]: 7.70 | remaining at 5 µM [5]: 74% | pEC50 [16]: 7.11 | pKi (Protease): 9.79 | remaining at 5 µM [27]: > 95%
SMILES: Cc1ccccc1CNC(=O)[C@H]1N(C(=O)[C@@H](O)[C@H](Cc2ccc3c(c2)OCO3)NC(=O)c2cccc(N)c2Cl)CSC1(C)C

pEC50 [4]: 7.70 | remaining at 5 µM [5]: 54% | pEC50 [16]: 7.18 | pKi (Protease): 9.82 | remaining at 5 µM [27]: > 95%
SMILES: CCOc1ccc(C[C@H](NC(=O)c2cccc(N)c2Cl)[C@H](O)C(=O)N2CSC(C)(C)[C@H]2C(=O)NCc2c(C)cccc2C)cc1
